Assay results: ChEMBL document CHEMBL3856206, “Nitroimidazole carboxamides as antiparasitic agents targeting Giardia lamblia, Entamoeba histolytica and Trichomonas vaginalis” (Eur J Med Chem, 2016)
Calls of active or inactive are those of the source. No cut-off for these calls is given here.

Tests used:
[1] = Selectivity index, ratio of CC50 for HEK293 cells to EC50 for metronidazole sensitive Giardia lamblia WB trophozoites
[2] = Selectivity index, ratio of CC50 for human HepG2 cells to EC50 for metronidazole sensitive Giardia lamblia WB trophozoites
[3] = tested on: Entamoeba histolytica; assay: Potency index, ratio of metronidazole EC50 to compound EC50 for metronidazole sensitive Entamoeba histolytica HM-1:IMSS trophozoites; format: functional
[4] = tested on: Giardia intestinalis; assay: Potency index, ratio of metronidazole EC50 to compound EC50 for metronidazole resistant Giardia lamblia 713M3 trophozoites; format: functional, Giardia duodenalis
[5] = Metabolic stability in human liver microsomes assessed as compound remaining at 5 uM after 2 hrs in presence of NADPH by LC/MS/MS analysis; format: ADME; details: read-out: Stability
[6] = Antiparasitic activity against metronidazole sensitive Clostridium difficile 630 ATCC BAA-1382 after 24 hrs by broth microdilution method; format: functional, Clostridioides difficile 630; details: Clostridioides difficile, ATCC BAA-1382, 24 h
In short: (§1)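 C. difficile 630 and NAP1/027 grown anaerobically overnight in BHIS at 37 °C, diluted 40-fold, grown ~4.5 h to mid-log (OD600 0.4–0.6). Final inoculum 5 × 10^5 CFU/mL in BHIS against two-fold dilutions, 64 to 0.03 μg/mL, 3% maximum DMSO, in pre-reduced plates (5% H2, 10% CO2, 85% N2). Incubated 24 h at 37 °C. MIC is the lowest concentration without visible growth. Median of replicates reported.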

[7] = Cytotoxicity against HEK293 cells assessed as cell growth inhibition after 24 hrs by resazurin assay; format: toxicity, cell-based; details: human
In short: (§2)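 HEK293 (3000/well) and HepG2 (5000/well) cells cultured 24 h in DMEM with 10% FBS at 37 °C, 5% CO2. Compound dilution series added, top concentration 100 μM, 0.5% final DMSO, for 24 h. Then 5 μM resazurin added for 2 h at 37 °C. 1% Triton X-100 served as the lysis control.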

[8] = tested on: Clostridioides difficile; assay: Antiparasitic activity against Clostridium difficile NAP1/027 ATCC BAA-1803 after 24 hrs by broth microdilution method; format: functional; details: NAP1/027 ATCC BAA-1803, 24 h; in short: as §1
[9] = tested on: Entamoeba histolytica; assay: Antiparasitic activity against metronidazole sensitive Entamoeba histolytica HM-1:IMSS trophozoites after 24 to 48 hrs under anaerobic conditions by Celltiter-Glo assay; format: functional
In short: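 Axenic log-phase trophozoites in TYI-S-33 with penicillin and streptomycin, 5000 parasites per well. Tested over a final 8-point three-fold series, 0.01–25 μM. Incubated 24–48 h at 37 °C in anaerobe gas pouches. Viable cells measured by ATP bioluminescence (CellTiter-Glo) in triplicate to give EC50.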

[10] = Cytotoxicity against human HepG2 cells assessed as cell growth inhibition after 24 hrs by resazurin assay; format: toxicity, cell-based; in short: as §2
[11] = tested on: Giardia intestinalis; assay: Potency index, ratio of metronidazole EC50 to compound EC50 for metronidazole sensitive Giardia lamblia WB trophozoites; format: functional, Giardia duodenalis
[12] = Protein binding in human plasma at 5 uM after 30 min by ultrafiltration method; format: ADME, cell-free; details: 0.5 h
[13] = tested on: Giardia intestinalis; assay: Antiparasitic activity against metronidazole sensitive Giardia lamblia WB trophozoites assessed as morphological alterations at 3 times EC50 after 48 hrs under anaerobic conditions by phase contrast microscopic analysis; format: functional; details: Giardia duodenalis

Question: Which results are given for `O=C(NCc1ccccn1)c1ncc([N+](=O)[O-])[nH]1`?
Answer: Ratio CC50/EC50 [1]: >14; Ratio CC50/EC50 [2]: >14

Question: Which “Ratio CC50/EC50” value [1] does the source give for `O=C(NCc1cccc(OC(F)(F)F)c1)c1ncc([N+](=O)[O-])[nH]1` here?
Answer: Its value is greater than 500.

Question: And the “Ratio CC50/EC50” value [2]?
Answer: The value was greater than 500.

Question: Which “Ratio CC50/EC50” value [1] does the source give for `CNC(=O)c1ncc([N+](=O)[O-])[nH]1` here?
Answer: Its value is greater than 10.

Question: And the “Ratio CC50/EC50” value [2]?
Answer: The value was greater than 10.

Question: Which “Ratio CC50/EC50” value [1] does the source give for `CN(C)C(=O)c1ncc([N+](=O)[O-])[nH]1` here?
Answer: Its value is greater than 12.

Question: What about the “Ratio EC50” value [3] of the same molecule?
Answer: The value was 2 - 3.

Question: What about the “Ratio CC50/EC50” value [2] of the same molecule?
Answer: The value was greater than 12.

Question: Which results are given for `O=C(NC1CCCCC1)c1ncc([N+](=O)[O-])[nH]1`?
Answer: Ratio CC50/EC50 [1]: >167; Ratio EC50 [3]: 2 - 3; Ratio CC50/EC50 [2]: >167

Question: For `Cn1c([N+](=O)[O-])cnc1C(=O)NC1CCCCC1`, which “Ratio CC50/EC50” value [1] is on record?
Answer: Its value is greater than 20.

Question: And the “Ratio CC50/EC50” value [2]?
Answer: The value was greater than 20.

Question: What about the “Ratio EC50” value [4] of the same molecule?
Answer: The value was 3 - 12.

Question: Which “Ratio CC50/EC50” value [1] does the source give for `Cn1c([N+](=O)[O-])cnc1C(=O)NCc1ccc(F)cc1` here?
Answer: The value was greater than 29.

Question: What about the remaining at 2 h, 5 µM [5] of the same molecule?
Answer: The remaining at 2 h, 5 µM was 88%.

Question: And the “Ratio CC50/EC50” value [2]?
Answer: The value was greater than 29.

Question: For `NC(=O)c1nc([N+](=O)[O-])cn1CC1CC1`, which MIC [6] is on record?
Answer: Its MIC is greater than 64 µg/mL.

Question: And the CC50 at 24 h [7]?
Answer: The CC50 at 24 h was greater than 100 µM.

Question: What about the MIC [8] of the same molecule?
Answer: Its MIC is greater than 64 µg/mL.

Question: What about the EC50 ([9]; read-out: EC50) of the same molecule?
Answer: The EC50 was greater than 50 µM.

Question: What about the EC50 ([9]; read-out: pEC50 (converted)) of the same molecule?
Answer: Its EC50 is greater than 50.1 µM.

Question: And the CC50 at 24 h [10]?
Answer: Its CC50 at 24 h is greater than 100 µM.

Question: For `NC(=O)c1nc([N+](=O)[O-])cn1Cc1cccc(OC(F)(F)F)c1`, which “Ratio CC50/EC50” value [1] is on record?
Answer: Its value is greater than 12.

Question: And the “Ratio CC50/EC50” value [2]?
Answer: Its value is greater than 12.

Question: Which results are given for `Cc1ccc(CCNC(=O)c2ncc([N+](=O)[O-])[nH]2)cc1`?
Answer: Ratio CC50/EC50 [1]: >1000; Ratio EC50 [3]: 2 - 3; Ratio CC50/EC50 [2]: >1000

Question: With `Cn1c([N+](=O)[O-])cnc1C(=O)N1CCOCC1` as the molecule, how does the “Ratio EC50” value [11] read?
Answer: The value was 4.

Question: What about the “Ratio CC50/EC50” value [1] of the same molecule?
Answer: Its value is greater than 63.

Question: What about the remaining at 2 h, 5 µM [5] of the same molecule?
Answer: Its remaining at 2 h, 5 µM is 97%.

Question: What about the “Ratio CC50/EC50” value [2] of the same molecule?
Answer: Its value is greater than 63.

Question: Which results are given for `NC(=O)c1nc([N+](=O)[O-])cn1Cc1ccc(OC(F)(F)F)cc1`?
Answer: Ratio CC50/EC50 [1]: >22; Ratio CC50/EC50 [2]: >22

Question: For `CN(CCO)C(=O)c1ncc([N+](=O)[O-])[nH]1`, which “Ratio CC50/EC50” value [1] is on record?
Answer: The value was greater than 4.

Question: And the “Ratio CC50/EC50” value [2]?
Answer: The value was greater than 4.

Question: With `CC(NC(=O)c1ncc([N+](=O)[O-])n1C)c1ccc(F)cc1` (stereo unspecified) as the molecule, how does the “Ratio CC50/EC50” value [1] read?
Answer: Its value is greater than 34.

Question: And the “Ratio CC50/EC50” value [2]?
Answer: Its value is greater than 34.

Question: What about the “Ratio EC50” value [4] of the same molecule?
Answer: Its value is 3 - 12.

Question: For `Cc1ncc([N+](=O)[O-])n1CCO` [METRONIDAZOLE], which remaining at 2 h, 5 µM [5] is on record?
Answer: The remaining at 2 h, 5 µM was 100%.

Question: For `Cn1c([N+](=O)[O-])cnc1C(=O)N1CCCC1`, which “Ratio CC50/EC50” value [1] is on record?
Answer: Its value is greater than 34.

Question: What about the “Ratio CC50/EC50” value [2] of the same molecule?
Answer: Its value is greater than 34.

Question: And the “Ratio EC50” value [4]?
Answer: Its value is 3 - 12.

Question: What does the source list for `CC(NC(=O)c1ncc([N+](=O)[O-])[nH]1)c1ccc(F)cc1` (stereo unspecified)?
Answer: Ratio CC50/EC50 [1]: >250; Ratio EC50 [3]: 2 - 3; Ratio CC50/EC50 [2]: >250

Question: What does the source list for `Cn1c([N+](=O)[O-])cnc1C(=O)NCc1ccccn1`?
Answer: Ratio EC50 [11]: 4; Ratio CC50/EC50 [1]: >63; Ratio CC50/EC50 [2]: >63; Ratio EC50 [4]: 3 - 12

Question: What does the source list for `Cn1c([N+](=O)[O-])cnc1C(=O)NC1CC1`?
Answer: Ratio CC50/EC50 [1]: >29; Ratio CC50/EC50 [2]: >29

Question: Which “Ratio CC50/EC50” value [1] does the source give for `CNC(=O)c1nc([N+](=O)[O-])cn1Cc1ccc(OC(F)(F)F)cc1` here?
Answer: The value was greater than 29.

Question: And the “Ratio CC50/EC50” value [2]?
Answer: Its value is greater than 29.

Question: Which “Ratio CC50/EC50” value [2] does the source give for `O=C(NO)c1nc([N+](=O)[O-])cn1Cc1ccc(OC(F)(F)F)cc1` here?
Answer: The value was greater than 20.

Question: With `O=C(NCc1ccc(F)cc1)c1ncc([N+](=O)[O-])[nH]1` as the molecule, how does the PPB [12] read?
Answer: Its PPB is greater than 99%.

Question: What about the “Ratio CC50/EC50” value [1] of the same molecule?
Answer: The value was greater than 250.

Question: And the remaining at 2 h, 5 µM [5]?
Answer: The remaining at 2 h, 5 µM was 94%.

Question: What about the “Ratio CC50/EC50” value [2] of the same molecule?
Answer: The value was greater than 250.

Question: And the Activity [13]?
Answer: The Activity was “Active”.

Question: Which results are given for `O=C(c1ncc([N+](=O)[O-])[nH]1)N1CCCC1`?
Answer: Ratio CC50/EC50 [1]: >29; Ratio CC50/EC50 [2]: >29

Question: For `O=C(NC1CC1)c1ncc([N+](=O)[O-])[nH]1`, which “Ratio CC50/EC50” value [1] is on record?
Answer: Its value is greater than 20.

Question: What about the “Ratio CC50/EC50” value [2] of the same molecule?
Answer: The value was greater than 20.

Question: Which “Ratio CC50/EC50” value [1] does the source give for `Cc1ccc(CCNC(=O)c2ncc([N+](=O)[O-])n2C)cc1` here?
Answer: The value was greater than 36.

Question: What about the “Ratio CC50/EC50” value [2] of the same molecule?
Answer: The value was greater than 36.

Question: Which “Ratio CC50/EC50” value [1] does the source give for `CN(C)C(=O)c1nc([N+](=O)[O-])cn1Cc1ccc(OC(F)(F)F)cc1` here?
Answer: The value was greater than 37.

Question: What about the “Ratio CC50/EC50” value [2] of the same molecule?
Answer: Its value is greater than 37.

Question: Which results are given for `O=C(c1ncc([N+](=O)[O-])[nH]1)N1CCOCC1`?
Answer: Ratio CC50/EC50 [1]: >11; remaining at 2 h, 5 µM [5]: 100%; Ratio CC50/EC50 [2]: >11

Question: With `O=C(NCc1ccc(OC(F)(F)F)cc1)c1ncc([N+](=O)[O-])[nH]1` as the molecule, how does the “Ratio CC50/EC50” value [1] read?
Answer: The value was greater than 500.

Question: With `NNC(=O)c1nc([N+](=O)[O-])cn1Cc1ccc(OC(F)(F)F)cc1` as the molecule, how does the “Ratio CC50/EC50” value [1] read?
Answer: The value was greater than 13.

Question: What about the “Ratio CC50/EC50” value [2] of the same molecule?
Answer: The value was greater than 13.

Question: For `NC(=O)c1nc([N+](=O)[O-])cn1Cc1ccccn1`, which “Ratio CC50/EC50” value [1] is on record?
Answer: The value was greater than 3.7.

Question: What about the “Ratio CC50/EC50” value [2] of the same molecule?
Answer: The value was greater than 3.7.

Question: Which results are given for `CCOC(=O)c1nc([N+](=O)[O-])cn1Cc1ccc(OC(F)(F)F)cc1`?
Answer: Ratio CC50/EC50 [1]: >17; Ratio CC50/EC50 [2]: >17

Question: Which “Ratio CC50/EC50” value [1] does the source give for `CN(C)C(=O)c1ncc([N+](=O)[O-])n1C` here?
Answer: Its value is greater than 42.

Question: What about the “Ratio CC50/EC50” value [2] of the same molecule?
Answer: Its value is greater than 42.
